Assay results as given in ChEMBL document CHEMBL2407075, “Sulphonamido-quinoxalines: search for anticancer agent” (Eur J Med Chem, 2013).

Assays:
[1] = Oral bioavailability in human; format: ADME, organism-based; settings: in silico prediction
OVCAR-8 = assay: Growth inhibition of human OVCAR8 cells at 10 uM after 48 hrs by sulforhodamine B assay; format: functional; settings: OVCAR-8, 48 h, read-out: GI
Outline: (§1)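 Single-dose screen at 10 µM across the NCI 60 panel. Cells in RPMI 1640 with 5% FBS and 2 mM L-glutamine, plated at 5000–40,000/well and preincubated 24 h at 37 °C, 5% CO2. Drug in DMSO, 48 h exposure. Fixed with TCA, stained with SRB, A515 read. Percent growth is taken relative to untreated control, and inhibition is 100 minus growth.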

SK-MEL-2 = assay: Growth inhibition of human SK-MEL-2 cells at 10 uM after 48 hrs by sulforhodamine B assay; format: functional; settings: SK-MEL-2, 48 h, read-out: GI; outline: as §1
BT-549 = assay: Growth inhibition of human BT549 cells at 10 uM after 48 hrs by sulforhodamine B assay; format: functional; settings: BT-549, 48 h, read-out: GI
Outline: (§2)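 Single-dose NCI-60 prescreen at 10 µM for 48 h at 37 °C and 5% CO2, using cells grown in RPMI 1640 with 5% FBS and 2 mM glutamine. Protein was measured by SRB after TCA fixation: 10% final for adherent lines, 16% for suspension lines. Absorbance was read at 515 nm. Percent growth inhibition was obtained by subtracting percent growth from 100.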

A498 = assay: Growth inhibition of human A498 cells at 10 uM after 48 hrs by sulforhodamine B assay; format: functional; settings: A498, 48 h, read-out: GI; outline: as §2
[2] = Growth inhibition of human HCC2998 cells at 10 uM after 48 hrs by sulforhodamine B assay; format: functional; settings: HCC 2998, 48 h, read-out: GI
Outline: (§3)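 NCI-60 one-dose primary screen at a single 10 µM concentration. Cells in RPMI 1640 with 5% FBS, preincubated 24 h at 37 °C, 5% CO2. Drug exposure 48 h, then TCA fixation, SRB staining and absorbance at 515 nm. Percent growth calculated against time-zero and untreated control wells, then converted to percent growth inhibition.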

MCF7 = assay: Growth inhibition of human MCF7 cells at 10 uM after 48 hrs by sulforhodamine B assay; format: functional; settings: MCF7, 48 h, read-out: GI; outline: as §1
SNB-75 = assay: Growth inhibition of human SNB75 cells at 10 uM after 48 hrs by sulforhodamine B assay; format: functional; settings: SNB-75, 48 h, read-out: GI; outline: as §1
[3] = Growth inhibition of human NCI-ADR-RES cells at 10 uM after 48 hrs by sulforhodamine B assay; format: functional; settings: read-out: GI; outline: as §1
SK-MEL-28 = assay: Growth inhibition of human SK-MEL-28 cells at 10 uM after 48 hrs by sulforhodamine B assay; format: functional; settings: SK-MEL-28, 48 h, read-out: GI; outline: as §1
UO-31 = assay: Growth inhibition of human UO31 cells at 10 uM after 48 hrs by sulforhodamine B assay; format: functional; settings: UO-31, 48 h, read-out: GI; outline: as §1
HCT-15 = assay: Growth inhibition of human HCT15 cells at 10 uM after 48 hrs by sulforhodamine B assay; format: functional; settings: HCT-15, 48 h, read-out: GI; outline: as §3
SK-MEL-5 = assay: Growth inhibition of human SK-MEL-5 cells at 10 uM after 48 hrs by sulforhodamine B assay; format: functional; settings: SK-MEL-5, 48 h, read-out: GI; outline: as §1
OVCAR-4 = assay: Growth inhibition of human OVCAR4 cells at 10 uM after 48 hrs by sulforhodamine B assay; format: functional; settings: OVCAR-4, 48 h, read-out: GI; outline: as §1
SF-539 = assay: Growth inhibition of human SF539 cells at 10 uM after 48 hrs by sulforhodamine B assay; format: functional; settings: SF-539, 48 h, read-out: GI; outline: as §1
HCT-116 = assay: Growth inhibition of human HCT116 cells at 10 uM after 48 hrs by sulforhodamine B assay; format: functional; settings: HCT-116, 48 h, read-out: GI; outline: as §3
Malme-3M = assay: Growth inhibition of human MALME-3M cells at 10 uM after 48 hrs by sulforhodamine B assay; format: functional; settings: read-out: GI; outline: as §1
K562 = assay: Growth inhibition of human K562 cells at 10 uM after 48 hrs by sulforhodamine B assay; format: functional; settings: K562, 48 h, read-out: GI; outline: as §1
RPMI-8226 = assay: Growth inhibition of human RPMI8226 cells at 10 uM after 48 hrs by sulforhodamine B assay; format: functional; settings: RPMI-8226, 48 h, read-out: GI; outline: as §1
UACC-257 = assay: Growth inhibition of human UACC257 cells at 10 uM after 48 hrs by sulforhodamine B assay; format: functional; settings: UACC-257, 48 h, read-out: GI; outline: as §1
U-251 = assay: Growth inhibition of human U251 cells at 10 uM after 48 hrs by sulforhodamine B assay; format: functional; settings: U-251, 48 h, read-out: GI; outline: as §1
COLO 205 = assay: Growth inhibition of human COLO205 cells at 10 uM after 48 hrs by sulforhodamine B assay; format: functional; settings: COLO 205, 48 h, read-out: GI; outline: as §2
MDA-MB-468 = assay: Growth inhibition of human MDA-MB-468 cells at 10 uM after 48 hrs by sulforhodamine B assay; format: functional; settings: MDA-MB-468, 48 h, read-out: GI; outline: as §1
UACC-62 = assay: Growth inhibition of human UACC62 cells at 10 uM after 48 hrs by sulforhodamine B assay; format: functional; settings: UACC-62, 48 h, read-out: GI; outline: as §1
NCI-H23 = assay: Growth inhibition of human NCI-H23 cells at 10 uM after 48 hrs by sulforhodamine B assay; format: functional; settings: NCI-H23, 48 h, read-out: GI; outline: as §1
SW-620 = assay: Growth inhibition of human SW620 cells at 10 uM after 48 hrs by sulforhodamine B assay; format: functional; settings: SW-620, 48 h, read-out: GI; outline: as §1
HT-29 = assay: Growth inhibition of human HT-29 cells at 10 uM after 48 hrs by sulforhodamine B assay; format: functional; settings: HT-29, 48 h, read-out: GI; outline: as §3
NCI-H226 = assay: Growth inhibition of human NCI-H226 cells at 10 uM after 48 hrs by sulforhodamine B assay; format: functional; settings: NCI-H226, 48 h, read-out: GI; outline: as §1
OVCAR-3 = assay: Growth inhibition of human OVCAR3 cells at 10 uM after 48 hrs by sulforhodamine B assay; format: functional; settings: OVCAR-3, 48 h, read-out: GI; outline: as §1
NCI-H522 = assay: Growth inhibition of human NCI-H522 cells at 10 uM after 48 hrs by sulforhodamine B assay; format: functional; settings: NCI-H522, 48 h, read-out: GI; outline: as §1
A549 = assay: Growth inhibition of human A549/ATCC cells at 10 uM after 48 hrs by sulforhodamine B assay; format: functional; settings: A549, 48 h, read-out: GI; outline: as §2
ACHN = assay: Growth inhibition of human ACHN cells at 10 uM after 48 hrs by sulforhodamine B assay; format: functional; settings: read-out: GI; outline: as §2
SF-268 = assay: Growth inhibition of human SF268 cells at 10 uM after 48 hrs by sulforhodamine B assay; format: functional; settings: SF-268, 48 h, read-out: GI; outline: as §1
[4] = Growth inhibition of human Hs 578T cells at 10 uM after 48 hrs by sulforhodamine B assay; format: functional; settings: read-out: GI; outline: as §3

NC(=S)NNS(=O)(=O)c1ccc2nc(-c3ccccc3)c(-c3ccccc3)nc2c1
bioavailability [1]: 81.4%
inhibition of growth at 10 µM (OVCAR-8): 5.83%
inhibition of growth at 10 µM (SK-MEL-2): 7.94%
inhibition of growth at 10 µM (BT-549): 1.83%
inhibition of growth at 10 µM (A498): 26.8%
inhibition of growth at 10 µM [2]: 8.92%
inhibition of growth at 10 µM (MCF7): 18.9%
inhibition of growth at 10 µM (SNB-75): 25.6%
inhibition of growth at 10 µM [3]: 11.9%
inhibition of growth at 10 µM (SK-MEL-28): 6.93%
inhibition of growth at 10 µM (UO-31): 13.7%
inhibition of growth at 10 µM (HCT-15): 29.9%
inhibition of growth at 10 µM (SK-MEL-5): 39.1%
inhibition of growth at 10 µM (OVCAR-4): 16.5%
inhibition of growth at 10 µM (SF-539): 21.7%
inhibition of growth at 10 µM (HCT-116): 17.8%
inhibition of growth at 10 µM (Malme-3M): 2.94%
inhibition of growth at 10 µM (K562): 34.8%
inhibition of growth at 10 µM (RPMI-8226): 46.4%
inhibition of growth at 10 µM (UACC-257): 8.83%
inhibition of growth at 10 µM (U-251): 26.8%
inhibition of growth at 10 µM (COLO 205): 4.83%
inhibition of growth at 10 µM (MDA-MB-468): 30.8%
inhibition of growth at 10 µM (UACC-62): 24.3%
inhibition of growth at 10 µM (NCI-H23): 11.6%
inhibition of growth at 10 µM (SW-620): 3.72%
inhibition of growth at 10 µM (HT-29): 30.8%
inhibition of growth at 10 µM (NCI-H226): 52.9%
inhibition of growth at 10 µM (OVCAR-3): 1.84%
inhibition of growth at 10 µM (NCI-H522): 13.7%
inhibition of growth at 10 µM (A549): 34.7%
inhibition of growth at 10 µM (ACHN): 1.83%
inhibition of growth at 10 µM (SF-268): 2.92%
inhibition of growth at 10 µM [4]: 6.63%
